According to ChEMBL document CHEMBL4840368, “Structure-activity relationship and molecular modelling studies of quinazolinedione derivatives MMV665916 as potential antimalarial agent” (Bioorg Med Chem, 2021):

Test system: not listed separately
Assay: Tmax in mouse at 140 micromol/kg, po
Format: ADME
Details: in vivo, dose 140 µmol/kg

| SMILES | Tmax [h] |
| --- | --- |
| COc1ccccc1CNC(=O)CCn1c(=O)[nH]c2ccccc2c1=O | 0.25 |

Test system: Plasmodium falciparum
Assay: Antiplasmodial activity against Plasmodium falciparum FCR3
Format: functional, organism-based
Details: not given

| SMILES | EC50 [nM] |
| --- | --- |
| COc1ccccc1CNC(=O)CCn1c(=O)[nH]c2ccsc2c1=O | 70 |
| COc1ccccc1CNC(=O)CCn1c(=O)[nH]c2ccccc2c1=O | 70 |

Target: hERG (KCNH2) (Homo sapiens, UniProt Q12809)
Assay: Inhibition of human ERG at 11 uM
Details: not given

Chain of hERG (KCNH2) (Q12809 whole entry): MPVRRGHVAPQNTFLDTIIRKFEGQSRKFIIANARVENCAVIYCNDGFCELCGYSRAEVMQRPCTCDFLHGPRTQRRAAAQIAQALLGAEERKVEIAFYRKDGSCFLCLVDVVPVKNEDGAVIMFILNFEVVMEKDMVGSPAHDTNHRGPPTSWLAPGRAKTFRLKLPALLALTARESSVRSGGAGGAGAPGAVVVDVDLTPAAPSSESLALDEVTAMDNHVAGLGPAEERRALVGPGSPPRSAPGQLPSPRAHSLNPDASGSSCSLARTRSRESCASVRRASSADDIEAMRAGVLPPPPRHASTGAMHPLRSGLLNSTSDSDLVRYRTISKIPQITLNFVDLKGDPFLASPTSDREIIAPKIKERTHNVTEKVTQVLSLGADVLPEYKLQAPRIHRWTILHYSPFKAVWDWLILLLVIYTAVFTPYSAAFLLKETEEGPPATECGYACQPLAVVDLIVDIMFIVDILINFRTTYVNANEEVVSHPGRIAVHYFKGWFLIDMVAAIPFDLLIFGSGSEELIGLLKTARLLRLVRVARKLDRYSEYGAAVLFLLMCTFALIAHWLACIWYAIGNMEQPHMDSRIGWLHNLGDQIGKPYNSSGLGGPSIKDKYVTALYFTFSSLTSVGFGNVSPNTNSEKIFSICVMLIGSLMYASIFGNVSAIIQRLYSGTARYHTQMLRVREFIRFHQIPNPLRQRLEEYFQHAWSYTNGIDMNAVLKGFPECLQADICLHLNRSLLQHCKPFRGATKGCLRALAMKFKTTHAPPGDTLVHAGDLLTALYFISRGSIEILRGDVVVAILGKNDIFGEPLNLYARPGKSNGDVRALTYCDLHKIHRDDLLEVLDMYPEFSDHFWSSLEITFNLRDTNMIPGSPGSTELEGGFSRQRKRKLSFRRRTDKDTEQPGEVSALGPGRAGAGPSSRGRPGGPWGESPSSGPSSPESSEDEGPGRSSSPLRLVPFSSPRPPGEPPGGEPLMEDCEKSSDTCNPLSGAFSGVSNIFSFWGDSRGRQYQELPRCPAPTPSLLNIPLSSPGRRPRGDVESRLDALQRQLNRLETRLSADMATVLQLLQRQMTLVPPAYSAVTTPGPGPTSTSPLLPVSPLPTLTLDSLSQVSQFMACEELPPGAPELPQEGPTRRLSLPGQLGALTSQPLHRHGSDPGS

| SMILES | inhibition at 11 µM [%] |
| --- | --- |
| COc1ccccc1CNC(=O)CCn1c(=O)[nH]c2ccsc2c1=O | 5 |
| COc1ccccc1CNC(=O)CCn1c(=O)[nH]c2ccccc2c1=O | 19 |

Test system: Plasmodium falciparum
Assay: Antiplasmodial activity against Plasmodium falciparum K1
Format: functional, organism-based
Details: not given

| SMILES | EC50 [nM] |
| --- | --- |
| COc1ccccc1CNC(=O)CCn1c(=O)[nH]c2ccsc2c1=O | 70 |
| COc1ccccc1CNC(=O)CCn1c(=O)[nH]c2ccccc2c1=O | 70 |

Test system: Plasmodium berghei
Assay: Antiplasmodial activity against luciferase expressing Plasmodium berghei
Format: functional, organism-based
Details: not given

| SMILES | IC50 [nM] |
| --- | --- |
| COc1ccccc1CNC(=O)CCn1c(=O)[nH]c2ccsc2c1=O | 56 |
| COc1ccccc1CNC(=O)CCn1c(=O)[nH]c2ccccc2c1=O | 44 |

Test system: not listed separately
Assay: Plasma protein binding in human
Format: ADME, cell-free
Details: read-out: PPB

| SMILES | fraction unbound |
| --- | --- |
| COc1ccccc1CNC(=O)CCn1c(=O)[nH]c2ccsc2c1=O | > 0.05 |
| COc1ccccc1CNC(=O)CCn1c(=O)[nH]c2ccccc2c1=O | < 0.05 |

Test system: not listed separately
Assay: MRT (0 to 7 hrs) in mouse at 140 micromol/kg, po
Format: ADME
Details: in vivo, dose 140 µmol/kg

| SMILES | MRT last [h] |
| --- | --- |
| COc1ccccc1CNC(=O)CCn1c(=O)[nH]c2ccccc2c1=O | 3.01 |

Test system: Plasmodium berghei
Assay: Antiplasmodial activity against Plasmodium berghei at 5 uM
Format: functional
Details: not given

| SMILES | Activity [%] |
| --- | --- |
| COc1ccccc1CNC(=O)CCn1c(=O)[nH]c2ccsc2c1=O | 27 |
| COc1ccccc1CNC(=O)CCn1c(=O)[nH]c2ccccc2c1=O | 23 |

Test system: Plasmodium falciparum
Assay: Antimalarial activity against chloroquine-resistant Plasmodium falciparum FcB1(CQR)Colombia assessed as parasite growth inhibition at 20 uM relative to control
Format: functional
Details: not given
Summary of the method: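 Single-point screen at 20 μM against erythrocytic stages of chloroquine-resistant P. falciparum FcB1 (Columbia) in culture. Read-out is percent parasite growth inhibition.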

| SMILES | inhibition at 20 µM [%] |
| --- | --- |
| Cn1nccc1CNC(=O)CCn1c(=O)[nH]c2ccccc2c1=O | 19.9 |
| O=C(CCn1c(=O)[nH]c2ccccc2c1=O)NC1CCCC1 | 32.9 |
| COc1ccccc1Cn1cc(CCn2c(=O)[nH]c3ccccc3c2=O)nn1 | 68.8 |
| COc1ccccc1CNC(=O)CCn1c(=O)[nH]c2ccc(Br)cc2c1=O | 59.8 |
| COc1ccccc1NC(=O)CCn1c(=O)[nH]c2ccccc2c1=O | 53.1 |
| O=C(CCn1c(=O)[nH]c2ccccc2c1=O)NCc1ccccc1O | 17.1 |
| COc1ccccc1CNS(=O)(=O)CCn1c(=O)[nH]c2ccccc2c1=O | 21.7 |
| O=C(CCn1c(=O)[nH]c2ccccc2c1=O)NCc1ccccc1OC(F)(F)F | 72.5 |
| COc1cc(F)ccc1CNC(=O)CCn1c(=O)[nH]c2ccccc2c1=O | 74.8 |
| COc1ccccc1CN(C)C(=O)CCn1c(=O)[nH]c2ccccc2c1=O | 41.8 |
| COc1ccccc1CNC(=O)CCn1c(=O)[nH]c2ncccc2c1=O | 52.4 |
| O=C(CCn1c(=O)[nH]c2ccccc2c1=O)NCc1nc2ccccc2[nH]1 | 38.1 |
| O=C(CCCn1c(=O)[nH]c2ccccc2c1=O)NC1CCCC1 | 21.3 |
| O=C(CCn1c(=O)[nH]c2ccccc2c1=O)N1CCc2ccccc2C1 | 30.6 |
| O=C(CCn1c(=O)[nH]c2ccccc2c1=O)NCc1ccccc1OC(F)F | 63.8 |
| CCOc1ccccc1CNC(=O)CCn1c(=O)[nH]c2ccccc2c1=O | 84.7 |
| COc1cc(F)c(F)cc1CNC(=O)CCn1c(=O)[nH]c2ccccc2c1=O | 68.3 |
| O=C(CCn1c(=O)[nH]c2ccccc2c1=O)NCc1ccccc1Cl | 56 |
| COc1ccccc1Cn1cc(Cn2c(=O)[nH]c3ccccc3c2=O)nn1 | 30.5 |
| COc1ccccc1CNC(=O)CCn1c(=O)[nH]c2cc(F)c(F)cc2c1=O | 40.5 |
| COc1ccc(CNC(=O)CCn2c(=O)[nH]c3ccccc3c2=O)c(OC)c1 | 28 |
| COc1ccccc1CNC(=O)CCn1c(=O)[nH]c2ccc(F)cc2c1=O | 65.4 |

Test system: not listed separately
Assay: Kinetic solubility of compound at pH 7.4
Format: physicochemical
Details: buffer

| SMILES | Kinetic_solubility |
| --- | --- |
| COc1ccccc1CNC(=O)CCn1c(=O)[nH]c2ccsc2c1=O | Soluble |
| COc1ccccc1CNC(=O)CCn1c(=O)[nH]c2ccccc2c1=O | Insoluble |

Test system: Plasmodium falciparum
Assay: Antimalarial activity against chloroquine-resistant Plasmodium falciparum FcB1(CQR)Colombia assessed as parasite growth inhibition
Format: functional, organism-based
Details: not given
Summary of the method: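 Erythrocytic-stage growth inhibition in culture of chloroquine-resistant P. falciparum FcB1 (Columbia). EC50 comes from a 10-point dose-response, run only for compounds above a 60% inhibition cut-off in the 20 μM single-point screen. Values are means of at least two experiments.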

| SMILES | EC50 [nM] |
| --- | --- |
| COc1ccccc1CNC(=O)CCCn1c(=O)[nH]c2ccccc2c1=O | 16900 |
| COc1ccccc1CCNC(=O)CCCn1c(=O)[nH]c2ccccc2c1=O | 7700 |
| CC(C)CCNC(=O)CCCn1c(=O)[nH]c2ccccc2c1=O | > 25000 |
| COc1ccccc1CNC(=O)CCn1c(=O)[nH]c2ccccc2c1=O | 400 |
| CC(C)CCNC(=O)CCn1c(=O)[nH]c2ccccc2c1=O | > 25000 |
| O=C(CCn1c(=O)[nH]c2ccccc2c1=O)NCc1ccccc1OC(F)(F)F | 6800 |
| COc1cc(F)ccc1CNC(=O)CCn1c(=O)[nH]c2ccccc2c1=O | 5000 |
| O=C(CCn1c(=O)[nH]c2ccccc2c1=O)NCc1ccccc1OC(F)F | 32000 |
| CCOc1ccccc1CNC(=O)CCn1c(=O)[nH]c2ccccc2c1=O | 5500 |
| COc1cc(F)c(F)cc1CNC(=O)CCn1c(=O)[nH]c2ccccc2c1=O | 11300 |
| O=C(CCn1c(=O)[nH]c2ccccc2c1=O)NCc1ccccc1Cl | 37500 |
| COc1ccccc1CCNC(=O)CCn1c(=O)[nH]c2ccccc2c1=O | 10100 |
| COc1ccccc1CNC(=O)CCn1c(=O)[nH]c2ccc(F)cc2c1=O | 20000 |

Test system: not listed separately
Assay: Cytotoxicity against human AB943 cells
Format: cell-based
Details: not given

| SMILES | IC50 [nM] |
| --- | --- |
| COc1ccccc1CNC(=O)CCn1c(=O)[nH]c2ccccc2c1=O | > 100000 |
| O=C(CCn1c(=O)[nH]c2ccccc2c1=O)NCc1ccccc1OC(F)(F)F | > 100000 |
| COc1cc(F)ccc1CNC(=O)CCn1c(=O)[nH]c2ccccc2c1=O | > 100000 |
| CCOc1ccccc1CNC(=O)CCn1c(=O)[nH]c2ccccc2c1=O | > 100000 |

Test system: Plasmodium falciparum
Assay: Antiplasmodial activity against Plasmodium falciparum 3D7
Format: functional, organism-based
Details: not given

| SMILES | EC50 [nM] |
| --- | --- |
| COc1ccccc1CNC(=O)CCn1c(=O)[nH]c2ccsc2c1=O | 70 |
| COc1ccccc1CNC(=O)CCn1c(=O)[nH]c2ccccc2c1=O | 70 |

Test system: not listed separately
Assay: Selectivity index, ratio of IC50 for human AB943 cells to IC50 for Antimalarial activity against chloroquine-resistant Plasmodium falciparum FcB1(CQR)Colombia
Format: toxicity
Details: read-out: Selectivity Index

| SMILES | selectivity ratio |
| --- | --- |
| COc1ccccc1CNC(=O)CCn1c(=O)[nH]c2ccccc2c1=O | > 250 |
| O=C(CCn1c(=O)[nH]c2ccccc2c1=O)NCc1ccccc1OC(F)(F)F | > 14.7 |
| COc1cc(F)ccc1CNC(=O)CCn1c(=O)[nH]c2ccccc2c1=O | > 20 |
| CCOc1ccccc1CNC(=O)CCn1c(=O)[nH]c2ccccc2c1=O | > 18.2 |

Test system: not listed separately
Assay: Cmax in mouse at 140 micromol/kg, po
Format: ADME
Set-up: route oral, dose 140 µmol/kg
Details: in vivo, 140 µmol/kg

| SMILES | Cmax [nM] |
| --- | --- |
| COc1ccccc1CNC(=O)CCn1c(=O)[nH]c2ccccc2c1=O | 21.3 |

Test system: Plasmodium falciparum
Assay: Antiplasmodial activity against Plasmodium falciparum Dd2
Format: functional, organism-based
Details: not given

| SMILES | EC50 [nM] |
| --- | --- |
| COc1ccccc1CNC(=O)CCn1c(=O)[nH]c2ccsc2c1=O | 70 |
| COc1ccccc1CNC(=O)CCn1c(=O)[nH]c2ccccc2c1=O | 70 |

Test system: Plasmodium falciparum
Assay: Antiplasmodial activity against Plasmodium falciparum W2
Format: functional, organism-based
Details: not given

| SMILES | EC50 [nM] |
| --- | --- |
| COc1ccccc1CNC(=O)CCn1c(=O)[nH]c2ccsc2c1=O | 70 |
| COc1ccccc1CNC(=O)CCn1c(=O)[nH]c2ccccc2c1=O | 70 |

Test system: not listed separately
Assay: AUC (0 to 7 hrs) in mouse at 140 micromol/kg, po
Format: ADME
Set-up: time < 7 hr, route oral, dose 140 µmol/kg
Details: in vivo, 140 µmol/kg

| SMILES | AUC(0-t) at 7 h [µM·h] |
| --- | --- |
| COc1ccccc1CNC(=O)CCn1c(=O)[nH]c2ccccc2c1=O | 0.0729 |
